Measurements from article PMC2933425 (Journal of medicinal chemistry, 2010).
Like-named read-outs stand apart in the source and are kept apart here. Marks after values point to notes of the source that are not given here.

Tests used:
[1] = Photophysical measurements; type: physicochemical; settings: for Qy(0,0) absorption fwhm / Qy(0,0) absorption λ / Qy(0,0) fluorescence fwhm / Qy(0,0) fluorescence λ: aerated methanol; for Θ f (fluorescence quantum yield) / τS (lifetime of the lowest singlet excited state): Ar-purged methanol; for τS (lifetime of the lowest singlet excited state): fluorescence detection; for Φisc (triplet-excited-state quantum yield, measured directly): Ar-purged solutions; for kic (rate constant for internal conversion of the lowest singlet excited state to the ground state): printed as (x ns)^−1, from Φisc, Φf and τS
[2] = test system: HeLa human cervical cancer cells; assay: In vitro PDT toxicity on HeLa cells after illumination; type: cell-based; settings: for LD50: 24 h; for phototoxicity per unit uptake (in words) / incubation period needed to exert PDT toxicity (time-course) / LD50 (least active compounds): HeLa; for phototoxicity per unit uptake (in words): normalized to the same uptake level; for incubation period needed to exert PDT toxicity (time-course): 0.5 μM, various incubation times, 10 J/cm^2 of 732 nm light; for LD50 (least active compounds): 10 J/cm^2 of 732 nm laser
HeLa cells [3] = assay: Cellular uptake into HeLa cells; type: cell-based, human; settings: 24 h, highest concentration (20.5 μM)
Outline: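 HeLa cells in RPMI with 10% heat-inactivated FBS, seeded at 5000/well and grown 24 h, then exposed 24 h to test compound diluted in complete medium. Cells rinsed with warm PBS, lysed in SOLVABLE 2 h at 37 °C. Lysate fluorescence read at ex 402/em 730 nm against per-compound calibration curves in SOLVABLE. Protein by BCA with BSA standards. Expressed as nmol per mg protein; three experiments.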

HeLa cells [4] = type: cell-based, human; settings: 1 μM bacteriochlorin, 24 h
Outline: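 HeLa cells in 35 mm dishes, attached overnight, then given 1 μM test compound in complete medium for 24 h. After a PBS wash, 5 μg/mL LysoTracker green DND-26, MitoTracker green FM or ER-Tracker green was added for 30 min at 37 °C. Cells were washed again and imaged 5–10 min later by confocal microscopy: 488 nm argon excitation, probe emission 515 ± 10 nm, compound emission >580 nm, 63× water lens. Red/green overlays scored for overlap.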

[5] = test system: HeLa human cervical cancer cells; assay: Dark toxicity on HeLa cells; settings: no light, at 10 μM
[6] = test system: HeLa human cervical cancer cells; settings: 24 h, 10 μM
[7] = cited from earlier work
[8] = Ar-purged 2-methyltetrahydrofuran
[9] = freeze–pump–thaw degassed methanol

Structure (SMILES) | LD50 [2] | uptake level (in words) (HeLa cells [3]) | Qy(0,0) absorption fwhm [1] | Qy(0,0) absorption λ [1] | phototoxicity per unit uptake (in words) [2] | τT (lifetime of the lowest triplet excited state) [1, 8] | Θ f (fluorescence quantum yield) [1] | τS (lifetime of the lowest singlet excited state) [1] | Qy(0,0) fluorescence fwhm [1] | Qy(0,0) fluorescence λ [1] | also measured
CC1(C)Cc2cc3ccc(cc4nc(cc5ccc(cc1n2)[nH]5)CC4(C)C)[nH]3 [8,8,18,18-tetramethylbacteriochlorin, reference compound] |  |  |  |  |  |  |  |  |  |  | Φf of fluorescence standard ([1]; Ar-purged toluene, Soret and Qx excitation): 0.125
COCCOCCOCCOCCNCc1cc(CNCCOCCOCCOCCOC)cc(-c2c3nc(cc4[nH]c(cc4-c4ccc(C)cc4)c(OC)c4nc(cc5[nH]c2cc5-c2ccc(C)cc2)C(C)(C)C4)C(C)(C)C3)c1 [Compound 1] | 500 nM | Low to intermediate uptake | 21 nm | 732 nm |  |  |  |  |  |  | 
CC1(C)Cc2cc3[nH]c(cc4nc(cc5[nH]c(cc1n2)cc5-c1cc(OCCO)cc(OCCO)c1)CC4(C)C)cc3-c1cc(OCCO)cc(OCCO)c1 [Compound 3] |  |  | 19 nm | 732 nm | high values | 159 μs | 0.15 | 3.0 ns | 24 nm | 738 nm | 
CC1(C)Cc2cc3[nH]c(cc4nc(cc5[nH]c(cc1n2)cc5-c1cc(O)cc(O)c1)CC4(C)C)cc3-c1cc(O)cc(O)c1 [Compound 4] |  |  | 21 nm | 732 nm | high values | 190 μs | 0.12 | 3.7 ns | 26 nm | 737 nm | incubation period needed to exert PDT toxicity (time-course) [2]: most rapid toxicity; overlap with endoplasmic reticulum probe (ER-Tracker) (HeLa cells [4]): high degree of localization; Φisc (triplet-excited-state quantum yield, measured directly) [1]: 0.41; kic (rate constant for internal conversion of the lowest singlet excited state to the ground state) [1]: 7.7 (ns)^−1
CC1(C)Cc2cc3[nH]c(cc4nc(cc5[nH]c(cc1n2)cc5C#CC[N+](C)(C)C)CC4(C)C)cc3C#CC[N+](C)(C)C.[Cl-].[Cl-] [Compound 5] |  | Intermediate uptake levels | 16 nm | 749 nm | much lower values |  | 0.11 | 3.8 ns | 22 nm | 754 nm | LD50 (least active compounds) [2]: > 1 µM; dark toxicity level [5]: ~50%; τT (lifetime of the lowest triplet excited state) [1, 9]: 104 ^k μs
CC1(C)Cc2cc3[nH]c(cc4nc(cc5[nH]c(cc1n2)cc5CN(CCO)CCO)CC4(C)C)cc3CN(CCO)CCO [Compound 6] |  | Intermediate uptake levels | 18 nm | 718 nm | high values | 190 μs | 0.095 | 3.8 ns | 23 nm | 724 nm | overlap with endoplasmic reticulum probe (ER-Tracker) (HeLa cells [4]): good overlap; dark toxicity level [6]: ~50%
CC1(C)Cc2cc3[nH]c(cc4nc(cc5[nH]c(cc1n2)cc5C(=O)O)CC4(C)C)cc3C(=O)O [Compound 7] | 4000 nM | lowest uptake | 26 nm | 734 nm |  | 70 μs | 0.077 | 3.7 ns | 19 nm | 742 nm | LD50 (least active compounds) [2]: > 1 µM
CC1(C)Cc2cc3[nH]c(cc4nc(cc5[nH]c(cc1n2)cc5C(=O)NCCN)CC4(C)C)cc3C(=O)NCCN [Compound 8] | 3000 nM | Intermediate uptake levels | 23 nm | 742 nm | much lower values |  | 0.13 | 4.0 ns | 25 nm | 750 nm | incubation period needed to exert PDT toxicity (time-course) [2]: longest incubation times; LD50 (least active compounds) [2]: > 1 µM; overlap with endoplasmic reticulum probe (ER-Tracker) (HeLa cells [4]): hardly any overlap; τT (lifetime of the lowest triplet excited state) [1, 9]: 77 ^k μs
CC1(C)Cc2cc3[nH]c(cc4nc(cc5[nH]c(cc1n2)cc5C(=O)N(CCN)CCN)CC4(C)C)cc3C(=O)N(CCN)CCN [Compound 9] | 800 nM | low uptake | 19 nm | 729 nm | much lower values |  | 0.12 | 3.5 ns | 24 nm | 735 nm | Φisc (triplet-excited-state quantum yield, measured directly) [1]: 0.57; τT (lifetime of the lowest triplet excited state) ([1]; freeze–pump–thaw degassed ethanol): 54 ^l μs; kic (rate constant for internal conversion of the lowest singlet excited state to the ground state) [1]: 11.4 (ns)^−1
CC1(C)Cc2cc3[nH]c(cc4nc(cc5[nH]c(cc1n2)cc5C(=O)N1CC[N+](C)(C)CC1)CC4(C)C)cc3C(=O)N1CC[N+](C)(C)CC1.[Cl-].[Cl-] [Compound 10] |  | low uptake | 21 nm | 731 nm | much lower values |  | 0.12 | 3.8 ns | 28 nm | 740 nm | τT (lifetime of the lowest triplet excited state) [1, 9]: 100 ^k μs
CC1(C)Cc2cc3[nH]c(cc4nc(cc5[nH]c(cc1n2)cc5C(=O)/C=C/c1cc(O)cc(O)c1)CC4(C)C)cc3C(=O)/C=C/c1cc(O)cc(O)c1 [Compound 11] | 200 nM | low uptake | 35 nm | 781 nm |  | 78 μs | 0.021 | 3.4 ns | 40 nm | 800 nm | 
COCCN(CCOC)C(=O)c1cc2cc3nc(cc4[nH]c(cc5nc(cc1[nH]2)CC5(C)C)cc4C(=O)N(CCOC)CCOC)CC3(C)C [Compound 12] |  | highest uptake | 20 nm | 727 nm | high values | 105 μs | 0.10 | 3.3 ns | 27 nm | 733 nm | 
CC[C@H]1c2cc3[nH]c4c(c3C)C(=O)[C@H](C(=O)OC)c4c3nc(cc4[nH]c(cc(n2)[C@@H]1C)c(C(C)=O)c4C)[C@@H](C)[C@@H]3CCC(=O)OC/C=C(\C)CCC[C@H](C)CCC[C@H](C)CCCC(C)C [bacteriopheophytin a] |  |  |  |  |  |  |  |  |  |  | yield of the lowest triplet excited state [7]: 0.54
C1=Cc2nc1c(-c1ccccc1)c1nc(c(-c3ccccc3)c3ccc([nH]3)c(-c3ccccc3)c3ccc([nH]3)c2-c2ccccc2)C=C1 [free base tetraphenylporphyrin, tetraphenylporphyrin] |  |  |  |  |  |  |  |  |  |  | Φf of fluorescence standard ([7]; in toluene ref 33): 0.090
